Experiments:
blood stage = assay: Blood stage assays; type: cell-based; details: Plasmodium berghei, read-out: IC50 in blood stage assays
Bacillus subtilis 3610 = assay: Antibiotic assay; type: cell-based; details: concentrations as high as 50 μg/mL
[1] = system: liver-stage Plasmodium berghei; assay: Liver-stage P. berghei assay; type: cell-based, Plasmodium berghei ANKA
Method in brief: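 Luciferase-expressing P. berghei ANKA sporozoites came from dissected infected Anopheles stephensi mosquitoes. 4000 sporozoites infected 15 000 HepG2 cells per well with test compound in triplicate, 0 to 50 μg/mL, final DMSO 1%. After 2 days at 37 °C, relative parasite load was read by Bright-Glo luminescence. Standard inhibition dose–response fit gave IC50, mean of two independent experiments.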

[2] = system: HepG2 human hepatoma cells; assay: Cytotoxic assay, HepG2 cell viability; type: cell-based; details: concentrations as high as 50 μg/mL
Method in brief: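 HepG2 cells kept in DMEM with 10% FBS and 1% antibiotic–antimycotic at 37 °C, 5% CO2. Test compound in DMSO added in triplicate to 15 000 cells per well, 0 to 50 μg/mL, final DMSO 1%. Incubated 2 days at 37 °C, then viability read by CellTiter-Glo luminescence. Standard inhibition dose–response fit gave IC50, averaged from two independent experiments.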

| IC50 (blood stage) [nM] | Structure (SMILES) | activity against B. subtilis (in words) (Bacillus subtilis 3610) | activity against liver-stage Plasmodium berghei (in words) [1] | cytotoxicity against HepG2 cells (in words) [2] |
| --- | --- | --- | --- | --- |
| 0.3 | O=C1C(O)=C([C@H]2CC[C@H](c3ccc(Cl)cc3)CC2)C(=O)c2ccccc21 [Atovaquone] | – | – | – |
| – | COc1cccc2c1C(=O)c1ccc3c(c1C2=O)C(=O)C[C@](C)(O)C3 [Compound 4, 6-deoxy-8-O-methylrabelomycin] | showed antibiotic activity | showed antibiotic activity | – |
| – | COc1cccc2c1C(=O)c1ccc3cc(C)cc(O)c3c1C2=O [Compound 5, X-14881 E] | showed antibiotic activity | showed antibiotic activity | moderate cytotoxicity |
